Cl transport mod = KCC2 (human) Cl- transport modulation | B-score of Tl+ flux slope (higher = more flux/activation; lower = inhibition) at 10 µM | KCC2 cells, thallium flux FluoZin-2 fluorescence | AID 1456 | Q9H2X9 | actives 2.2% (n = 190,000);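 active means thallium flux slope and its plate-corrected score both differing from the plate sample mean at a set confidence after two filtering rounds, in either direction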;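 further: slope of fluorescence scaled to starting intensity during 10 to 20 s after thallium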
Target sequence (Q9H2X9 whole entry, looked up): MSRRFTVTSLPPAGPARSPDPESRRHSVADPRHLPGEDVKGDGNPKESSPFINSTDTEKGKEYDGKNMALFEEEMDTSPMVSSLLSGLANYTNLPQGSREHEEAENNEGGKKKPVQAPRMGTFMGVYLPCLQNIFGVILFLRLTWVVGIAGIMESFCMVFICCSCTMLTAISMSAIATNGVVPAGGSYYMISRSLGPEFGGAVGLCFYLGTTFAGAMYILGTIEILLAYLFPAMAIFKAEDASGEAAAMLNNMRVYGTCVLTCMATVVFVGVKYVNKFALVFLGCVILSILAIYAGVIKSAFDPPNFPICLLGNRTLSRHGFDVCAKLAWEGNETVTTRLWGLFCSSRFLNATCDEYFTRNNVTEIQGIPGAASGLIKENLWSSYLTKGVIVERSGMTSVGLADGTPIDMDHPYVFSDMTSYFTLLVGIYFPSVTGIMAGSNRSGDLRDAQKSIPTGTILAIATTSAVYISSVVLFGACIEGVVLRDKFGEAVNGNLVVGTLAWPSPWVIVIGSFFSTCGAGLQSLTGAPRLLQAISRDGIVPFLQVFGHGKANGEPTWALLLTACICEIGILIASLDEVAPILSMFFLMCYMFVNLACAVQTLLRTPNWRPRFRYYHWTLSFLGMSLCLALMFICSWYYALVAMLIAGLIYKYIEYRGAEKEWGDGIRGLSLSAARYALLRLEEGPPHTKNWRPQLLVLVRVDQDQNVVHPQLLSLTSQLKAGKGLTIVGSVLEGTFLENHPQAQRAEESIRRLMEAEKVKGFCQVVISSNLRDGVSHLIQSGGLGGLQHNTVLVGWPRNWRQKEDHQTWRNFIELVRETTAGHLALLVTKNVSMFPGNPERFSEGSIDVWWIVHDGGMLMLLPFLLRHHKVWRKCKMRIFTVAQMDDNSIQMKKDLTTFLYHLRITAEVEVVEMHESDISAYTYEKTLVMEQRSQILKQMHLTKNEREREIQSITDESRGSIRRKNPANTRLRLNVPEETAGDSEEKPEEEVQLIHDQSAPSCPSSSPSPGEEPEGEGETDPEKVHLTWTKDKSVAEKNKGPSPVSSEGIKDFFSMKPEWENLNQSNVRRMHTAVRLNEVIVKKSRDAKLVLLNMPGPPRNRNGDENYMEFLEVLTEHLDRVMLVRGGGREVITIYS
Diaphorase act = activates diaphorase or chemically reduces, flagging diaphorase assay artifacts | Diaphorase/resazurin coupled assay, resorufin fluorescence, 16 min; active compounds read high; 1 = vehicle wells, 0 = NADH-free wells | activation factor at 20 µM | actives 0.005% (n = 190,000) | AID 1229;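 active means diaphorase activity raised at least twofold by the compound at 20 µM; inactive means activation factor below 2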
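Measured by – red resorufin fluorescence at 544/590 nm excitation/emission · Test system – Clostridium kluyveri diaphorase, purified enzyme · Incubation – reaction time 16 min, room temperature · Buffer or medium – 50 mM HEPES pH 7.4 with 4.542 mM MgCl2, 0.005% Tween 20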
Diaphorase inh = inhibits diaphorase or chemically oxidizes, flagging diaphorase assay artifacts. diaphorase resazurin-to-resorufin fluorescence, NADH, 16 min; bacterial (C. kluyveri) enzyme, not human. inhibition, % at 20 µM. actives 0.69% (n = 190,000). AID 1217;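 active means primary screen inhibition at 20 µM above a set limit, cut at about 50% in these data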;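 further: plate controls were DMSO with full reaction for no effect and wells lacking NADH for full effect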
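Test system: bacterial diaphorase enzyme (C. kluyveri); Quantity: 0.14 U/mL diaphorase, enzyme working solution; Times: reaction incubation of 16 min at room temperature; Measured by: fluorescence of resorufin formed from resazurin, Ex 544/Em 590 nm; Benchmarks: positive control minus NADH, DMSO neutral control.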
ROMK primary = modulators of human ROMK potassium channel; AID 1918; B-score at 10 µM; Tet-inducible ROMK, thallium flux fluorescence; actives lie on both sides; actives 2% (n = 130,000);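 active means signal ratio slope over the read window, or its plate-corrected B-score, at least 3 SD from the plate mean, either direction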;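 further: B-score of the F/F0 ratio slope over 7 to 12 s after thallium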
Lmaj promast = inhibitors of Leishmania major promastigote growth. Leishmania major promastigotes, resazurin fluorescence viability. inhibition, % at 10 µM. actives 9% (n = 200,000). AID 1063; in the data active means inhibition above about 50%;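 further: promastigotes grown with compound for 44 hours at 28 °C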
WT yeast gro inh = growth inhibition of WT yeast, mitochondrial fusion screen. actives 2.1% (n = 190,000). inhibition, % at 10 µM. AID 1362. mitochondrial fusion phenotypic screen, WT strain; in the data active means inhibition above about 58%; tested in S. cerevisiae
Starred values were filed as active, the others as inactive; . = no result shown. In the library only some 12% were active in any assay of this set; here they are far more common.

SMILES | Cl transport mod | Diaphorase act | Diaphorase inh | ROMK primary | Lmaj promast | WT yeast gro inh
Cc1c(C(=O)Nc2ccccc2)csc1-c1ccccc1 | 0.77 | 1 | 4 | 0.28 | -9 | 31
COCCNC(=O)c1c(N)n(CCC2=CCCCC2)c2nc3ccccc3nc12 | -0.02 | 0.6 | 42 | -1.6 | 100* | 2
Cc1cc(Cl)ccc1OCC(=O)Nc1nc(-c2cccnc2)cs1 | 0.53 | . | . | . | . | .
CN1CCCN(Cc2nc(-c3ccc(Cl)cc3)no2)CC1 | 0.32 | 0.9 | 14 | 1.7 | 93* | 14
O=c1cc2c(nn1Cc1ccc(Cl)cc1Cl)-c1ccccc1CC2 | . | 0.8 | 20 | 0.11 | 5 | 76*
COc1ccccc1S(=O)(=O)Nc1ccc2cn[nH]c2c1 | 0.27 | 0.9 | 9 | -0.61 | 9 | -12
CCC(C)S(=O)(=O)c1snnc1C (configuration not stated) | 0.76 | 0.9 | 6 | 0.25 | -3 | -1
CN1C(=O)NC(c2ccccc2)C2=C1CN(c1ccc3ccccc3c1)C2=O (configuration not stated) | -0.22 | 0.8 | 20 | . | -2 | -17
CCOc1ccc(/C=C2\CCc3ccccc3C2=O)cc1 | -0.1 | . | . | . | . | .
O=C(N/N=C/c1cc(Cl)ccc1O)c1ccc(Br)cc1 | -3.6 | 1 | 4 | -0.036 | 99* | 9
C=CCNC(=O)/C(C#N)=C/c1c(C)nn(-c2ccccc2)c1Cl | -3.3 | 0.8 | 22 | -3 | 99* | 36
O=C(N/N=C/c1cc([N+](=O)[O-])ccc1N1CCCCCC1)c1ccccn1 | -0.33 | 0.7 | 29 | -0.1 | 60* | -8
COC(=O)NCC(c1cccnc1)N1CCN(c2ccccc2)CC1 (configuration not stated) | . | 0.9 | 6 | . | 45 | 4
COc1cccc(-c2cc(C(=O)NCCCn3ccnc3)no2)c1 | . | 1.1 | -5 | -1.1 | 96* | 1
CCC(=O)N1c2ccc(C)cc2C2=NNC(=S)NC21O (configuration not stated) | 5.4* | 1 | 5 | 0.1 | -1 | 12
CCOC(=O)/C(=C/c1ccc(N2CCC(c3ccccc3)=N2)cc1)C(C)=O | -0.62 | 0.8 | 23 | -3.4* | 5 | 78*
COc1ccc(NC(=O)C2CC(=O)n3cnnc3S2)cc1 (configuration not stated) | 0.55 | 0.8 | 16 | -0.0088 | 98* | 5
CCCC(=O)Nc1ccc2nc(SCC(=O)Nc3ccc(N4CCOCC4)c(Cl)c3)sc2c1 | -0.78 | 0.9 | 7 | -0.032 | 99* | 14
Cc1cccc(N(C(=O)CCC(=O)Nc2cc(C)on2)C(C(=O)NC2CCCC2)c2ccc(C)o2)c1 (configuration not stated) | 0.48 | 0.9 | 11 | -0.31 | 89* | 23
CCOc1cc(/C=N/NC(=O)C(C)Sc2ccccn2)ccc1O (configuration not stated) | 0.61 | 1 | 1 | . | -3 | 13
O=C(Nc1nnc(-c2ccc(Cl)cc2)o1)C1=COCCO1 | 9.4* | 1 | -1 | -1 | 54* | 17
O=C(NN=C(Cc1ccccc1)Cc1ccccc1)c1ccccc1F | 0.15 | 0.9 | 12 | 0.022 | 64* | -20
CC1=CC(C)(C)N(S(=O)(=O)c2ccc(C)cc2)c2cc(C)ccc21 | 0.31 | 1 | -3 | 1.6 | 99* | 76*
Cc1onc(-c2ccc(Cl)cc2)c1-c1ccnc(SCC(=O)Nc2ccc(C(C)C)cc2)n1 | -0.86 | . | . | . | . | .
O=C(/C=C/c1ccccc1)N1CCN(S(=O)(=O)c2ccc(F)cc2)CC1 | 1.2 | 1 | 2 | -0.25 | 39 | 0
SMILES | Cl transport mod | Diaphorase act | Diaphorase inh | ROMK primary | Lmaj promast | WT yeast gro inh
O=C(Cn1c(=O)oc2cc(S(=O)(=O)N3CCCC3)ccc21)N1CCN(c2ccccc2)CC1 | . | 1 | 0 | . | 100* | -9
O=c1oc2ccccc2nc1/C=C(\O)c1ccc(Br)cc1 | -1 | . | . | 0.36 | . | .
COc1ccc(-n2cc(CNCc3cccnc3)c(-c3cccc(F)c3)n2)cc1 | -0.0079 | 0.9 | 13 | -3.2 | 48 | 36
O=C(OC1CCOC1=O)c1cc(-c2cccs2)nc2ccccc12 (configuration not stated) | -1.1 | 0.8 | 22 | 0.013 | -2 | -11
CC(C)Oc1ccc(OCCCN2CCCCCC2)cc1 | . | 1 | 2 | -0.39 | 100* | 13
O=C(CSc1ccc2nnc(-c3ccncc3)n2n1)Nc1nccs1 | 1.7 | 1 | -2 | 1.4 | -2 | -13
COc1ccc(/C=C2\CN(Cc3ccccc3)C/C(=C\c3ccc(OC)cc3)C2=O)cc1 | 0.47 | 0.9 | 14 | . | 100* | -6
N#Cc1ccc(-c2ccc(OCC(=O)NCC(=O)Nc3ccc(F)c(F)c3F)cc2)cc1 | 1.3 | 1 | 3 | . | 58* | 19
O=C1CC(/C=C/c2cccnc2)=Nc2ccccc2N1 | 0.17 | 0.9 | 9 | 0.82 | 65* | 0
C=CCNCCOCCOc1ccc(C)cc1[N+](=O)[O-] | 1 | 0.8 | 16 | . | 81* | 9
CCOc1cc(/C=N/Nc2nc(N3CCCCC3)nc(N3CCCCC3)n2)ccc1OC(=O)c1ccco1 | -0.74 | 0.8 | 15 | -0.93 | 58* | 18
Cc1ccc2c(c1)c1c(n2CC(O)Cn2c(C)nc3ccccc32)/C(=N\O)CCC1 (configuration not stated) | -0.63 | 0.7 | 31 | . | 58* | -13
CC1Cc2ccccc2N1C(=O)CSc1nnnn1C1CCCC1 (configuration not stated) | -0.23 | 1.1 | -14 | . | 0 | -2
CCCC[C@@H]1CNC(=S)N1CC1CCCCC1 | -0.69 | . | . | . | . | .
Cc1ccc(C)c2[nH]c(=O)c(C(c3nnnn3Cc3ccco3)N3CCc4ccccc4C3)cc12 (configuration not stated) | -0.55 | 0.4 | 57* | -1.6 | 94* | 14
N#Cc1c(-c2ccc(F)cc2)cc(-c2cccnc2)nc1N | 0.035 | 1 | 4 | -0.44 | -4 | 0
CN(C)CCCn1c(SCC(=O)N2c3ccccc3Sc3ccccc32)nc2ccccc2c1=O | 1.2 | 0.9 | 6 | . | 101* | 80
CC1(C)CC2CC(C)(CN2C(=O)c2ccc([N+](=O)[O-])cc2[N+](=O)[O-])C1 (configuration not stated) | . | 0.9 | 6 | -0.33 | 52* | 9
CN(Cc1ccccc1)C(=O)Cn1c(=O)oc2cc(S(=O)(=O)NCc3ccccc3)ccc21 | . | 1 | 3 | . | -6 | 4
CCOC(=O)c1nc(-c2ccccc2)sc1C(C)=O | -0.39 | . | . | . | . | .
COc1cc(/C=C(\C#N)C(=O)NC(C)C)cc(Cl)c1O | -0.86 | 1 | -4 | -0.00034 | -7 | -14

Assay outcomes as filed in PubChem BioAssay.
